5HT1a ag: 5-HT1a (human) receptor agonism | CHO 5-HT1a Ga15 NFAT-bla reporter, FRET ratio; 0% basal, 100% maximal reference agonist | AID 567 | activation, % at 10 µM | 65,000 compounds, 0.56% hits;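 active = activation above the screen-wide mean activation plus 3 SD, cut at about 19% in these data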
S1P3 ag: S1P3 (human) receptor agonism. S1P3 NFAT-BLA reporter cells, FRET ratio; relative to 1 µM S1P, basal subtracted. activation, % at 4.5 µM. 60,000 compounds, 0.1% hits. AID 373;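 active = activation above the screen-wide mean plus 3 SD, cut at about 4.5% in these data, passing the limit was not always enough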
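Measure – % activation relative to 1 µM S1P (100%), per plate · System – stable CHO line with human S1P3, Gα16, NFAT-BLA reporter · Timing – cells plated overnight, compound 4 h 37 °C, substrate 2 h RT · Technique – fluorescent BLA substrate, ex 405 nm, em 460/535 nm ratio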
HTR1E antagonist: blocks the human 5-HT1E serotonin receptor; P28566; CHO 5-HT1E Ga15 NFAT-bla reporter, FRET, antagonist; inhibition, % at 6 µM; 65,000 compounds, 0.99% hits; AID 571;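 active = inhibition above a set limit, the mean inhibition across every tested compound plus 3 SD, cut at about 29% in these data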;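 note: signal is the 460 over 535 nm emission ratio of beta-lactamase substrate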
Target sequence (P28566 whole entry, looked up): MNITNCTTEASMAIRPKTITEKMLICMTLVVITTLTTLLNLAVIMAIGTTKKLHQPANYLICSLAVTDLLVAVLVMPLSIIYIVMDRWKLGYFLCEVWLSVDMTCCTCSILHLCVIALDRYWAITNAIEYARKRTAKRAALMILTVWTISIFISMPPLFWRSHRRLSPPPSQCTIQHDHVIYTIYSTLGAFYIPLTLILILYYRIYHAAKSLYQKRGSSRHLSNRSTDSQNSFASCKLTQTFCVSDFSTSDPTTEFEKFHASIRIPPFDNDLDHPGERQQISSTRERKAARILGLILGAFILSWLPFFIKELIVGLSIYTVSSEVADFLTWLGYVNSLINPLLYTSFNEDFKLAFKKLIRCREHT
5-HT1A blocker: antagonists of human 5-HT1a serotonin receptor. 62,000 compounds, 0.68% hits. inhibition, % at 10 µM. AID 612. P08908. CHO 5-HT1a Ga15 NFAT-bla reporter, antagonist mode;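 active = inhibition above the mean of all tested compounds plus 3 SD, cut at about 43% in these data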;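 note: receptor stimulated by 5-CT agonist at 100 nM near EC80; beta-lactamase reporter measured by ratiometric fluorescence of a cleavable substrate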
HTR1E agonist: activates the human 5-HT1E serotonin receptor; P28566; CHO 5-HT1E Ga15 NFAT-bla reporter, FRET; 0% DMSO wells, 100% control agonist wells; activation, % at 6 µM; 65,000 compounds, 0.69% hits; AID 574;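 active = activation above a set limit, the screen-wide mean activation plus 3 SD, cut at about 8.5% in these data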
Ec RNAP inh: Escherichia coli RNA polymerase inhibition; 62,000 compounds, 0.2% hits; P0A8V2; E. coli RNA polymerase, fluorescence transcription assay; inhibition, %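 (tested at 10 µM)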; AID 559; in the data active = inhibition above about 20%
A number is an active result; – = inactive; · = no result given. The list is not random: actives were taken first. Their share in the collection is about 2.6%.

SMILES	5HT1a ag	S1P3 ag	HTR1E antagonist	5-HT1A blocker	HTR1E agonist	Ec RNAP inh
COc1ccccc1NC(=O)N1CCc2[nH]c3ccc(F)cc3c2C1	–	–	29.2	–	–	–
CNc1nc(C)c(C#N)c(-c2ccccc2)c1C(C)=O	–	–	–	–	18	–
CCCc1cc(=O)oc2c(C)c3occ(C)c3cc12	–	–	39	–	–	–
COc1ccccc1-c1cc(C(F)(F)F)nc(S(=O)(=O)CCCC(=O)N2CCOCC2)n1	–	–	59	–	–	–
O=C1CC(C(=O)Nc2ccc(C(=O)N3CCOCC3)cc2)C2(CCCCC2)O1 (centres undefined)	–	–	–	–	–	–
CCOC(=O)N1CCC(n2c(SCC(=O)NCCC3=CCCCC3)nc3ccccc3c2=O)CC1	–	·	–	60	–	–
O=C1C2=C(Nc3ccccc3SC2c2ccco2)c2ccccc21 (centres undefined)	–	–	–	70	–	–
Cc1cc(C)n(-c2nc(NC(C)C)nc(NC(C)C)n2)n1	–	–	30.4	–	–	–
COC(=O)C1(C)NC(=O)c2ccccc2N1 (centres undefined)	–	–	–	–	–	–
CCC(=O)N1CCN(c2ccc(NC(=O)c3cc4ccccc4o3)cc2Cl)CC1	–	–	36	–	–	–
COc1ccc(-c2cc(C(F)F)nc(-n3nc(C)cc3C)n2)cc1	83	–	–	–	–	–
Cc1c(C)[n+](=O)c2c(n1[O-])CCCCC2	–	–	–	–	23	–
O=C(NCc1ccccc1)C1CCN(S(=O)(=O)N2CCCCCC2)CC1	–	–	–	–	–	–
Cn1c(-c2ccc(Cl)cc2)cnc1N	–	–	–	–	–	–
CCOc1ccccc1C(=O)Nc1nnc(C(C)C)s1	–	–	33	–	–	–
N#C/C(=C(/O)COC(=O)Cc1c[nH]c2ccccc12)c1nc2ccccc2[nH]1	32	–	–	–	–	–
COCCN1Cc2cccc(C(=O)Nc3cccc(C)c3C)c2C1=O	–	–	–	–	–	–
CCN=C1SC(C(=O)Nc2cccc(OCC)c2)CC(=O)N1CC (centres undefined)	–	–	–	–	–	–
COc1cccc(-c2nnc3n2N=C(C(C)(C)C)CS3)c1	–	·	50.6	75.5	–	–
CCOC(=O)Nc1ccc2c(c1)N(C(=O)CN1CCN(C)CC1)c1ccccc1S2	–	–	–	–	–	–
O=c1c2ccccc2n(Cc2ccc(F)cc2)c(=O)n1C1CCCC1	–	–	–	–	–	–
COc1cc(NC(=O)Cc2nn(C)c(=O)c3ccccc23)cc(OC)c1	–	·	–	–	–	–
OCCCc1nc2n(n1)C(c1ccccc1Cl)C=C(c1cccs1)N2 (centres undefined)	–	–	50	44	–	–
CCOC(=O)C1CCN(Cc2ccc(O)c3ncccc23)CC1	–	–	–	–	–	–
O=C(CCCNS(=O)(=O)c1cccs1)N1CCN(c2cccc(Cl)c2)CC1	–	·	–	–	–	43
SMILES	5HT1a ag	S1P3 ag	HTR1E antagonist	5-HT1A blocker	HTR1E agonist	Ec RNAP inh
Fc1ccccc1COc1cccc(/C=N/n2cnnc2)c1	–	–	–	–	–	–
COC(=O)CSc1nc(C2CC2)cc(C(F)(F)F)c1C#N	–	–	–	–	–	–
Cc1noc(C)c1S(=O)(=O)N1CCN(Cc2ccc3c(c2)OCO3)CC1	–	–	–	–	–	–
CCC(=O)N1CCN(c2ccccc2NC(=O)COc2cc(C)ccc2C(C)C)CC1	–	–	–	58	–	–
CCN(CC)c1ccc2c(Cl)c(Br)c(=O)oc2c1	–	–	91.5	95.1	–	–
c1ccc(-c2n[nH]c(-c3ccccn3)n2)nc1	–	–	–	–	–	22
Cc1nc(SCc2nc3ccccc3[nH]2)c2oc3ccccc3c2n1	–	–	39.3	–	–	–
CCn1c(=O)cc(SCC(=O)NCCN2CCN(Cc3ccccc3)CC2)c2ccccc21	–	–	–	–	–	–
O=S(=O)(Nc1nc2ccccc2nc1NCCN1CCOCC1)c1cccc(Cl)c1	–	–	–	–	–	–
CCOc1ccc(S(=O)(=O)Nc2cc(OC)ccc2OC)cc1	–	–	64.8	52.1	–	–
Cn1c(C(=O)N2CCCC(C(=O)NCc3ccc4c(c3)OCO4)C2)cc2sccc21 (centres undefined)	–	–	–	–	–	–
COCCCNC(=O)c1ccc(CS(=O)(=O)c2ccc(Br)cc2)o1	–	–	–	–	–	–
O=C(Nc1ccc(N2CCN(C(=O)c3ccccc3)CC2)c(Cl)c1)c1ccco1	–	–	–	–	–	–
O=C(Nc1ccc(N2CCN(C(=O)c3ccco3)CC2)c(Cl)c1)c1cc2ccccc2o1	–	–	38	–	–	–
COc1cc(-c2nnc3n2N=C(c2ccccc2)CS3)cc(OC)c1OC	–	–	51.4	–	–	–
O=C1c2ccccc2C(Nc2ccccc2F)N1c1cccnc1 (centres undefined)	–	–	–	–	–	–
COC(=O)C(C)Sc1nnc(-c2ccncc2)o1 (centres undefined)	–	·	–	–	–	–
Fc1ccc(CSc2ncnc3c2oc2ccccc23)cc1	–	–	–	–	–	–
Nc1c(NCc2ccccc2F)c(=O)[nH]c(=O)n1Cc1ccccc1	81	·	–	–	–	–
COCCCNC(=O)c1ccc(CS(=O)(=O)c2ccc(OC)cc2)o1	–	–	31	–	–	–
CC1=C(C(=O)OCC(C)C)C(c2cccc(F)c2)N2C(=O)C(C)SC2=N1 (centres undefined)	–	–	–	–	14.4	–
O=C(Nc1ccccn1)[C@@H]1CCC(=O)N1C(=O)OCc1ccccc1	–	–	–	–	–	–
Cc1nc(N2CCN(Cc3nc4ccccc4[nH]3)CC2)c2oc3ccccc3c2n1	–	·	31.5	–	27.8	–
COc1ccc(N(C(=O)c2ccco2)S(=O)(=O)c2cccs2)cc1	–	–	–	–	–	–
COc1ccc(-c2cc(C(F)(F)F)nc(N3CCCCCC3)n2)cc1	–	·	–	–	–	–
SMILES	5HT1a ag	S1P3 ag	HTR1E antagonist	5-HT1A blocker	HTR1E agonist	Ec RNAP inh
O=C(CCCOc1ccc(Cl)cc1)Nc1nncs1	–	–	–	–	–	·
CCN1CCN(CCCOc2ccc(-c3ccccc3)cc2)CC1	–	–	–	–	–	–
O=C(Nc1ccccc1NC(=O)c1c(F)c(F)c(F)c(F)c1F)c1c(F)c(F)c(F)c(F)c1F	–	–	29.9	–	–	–
COc1ccc(NC(=O)CCCNS(=O)(=O)c2cccs2)cc1	–	·	–	–	–	–
O=S(=O)(c1cccc(Cl)c1)N1CCCC1	–	·	–	–	130.8	–
COc1cccc(-n2c(SCC(=O)NC(C)(C)C)nnc2-c2ccoc2C)c1	–	–	–	–	–	–

Compound activity deposited in PubChem by several laboratories.
